# Key:
# [1] = test system: Mus musculus; test: Compound was evaluated for percent mortality of mice inoculated with murine cytomegalovirus at a concentration of 50 mg/kg at 6 h; format: ADME, organism-based; parameters: dose 50 mg/kg; settings: in vivo
# How it was run: (§1)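 Three-week-old female Swiss Webster mice infected ip with 2×10^5 PFU MCMV Smith strain; groups of 15 given drug ip twice daily for 5 days, starting 6, 24 or 48 h after inoculation. Toxicity controls received drug without virus. Mortality followed daily for 21 days; final mortality compared with placebo by Fisher Exact Test.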
# [2] = Cytotoxicity of HCMV in human foreskin fibroblasts cells; format: functional, cell-based; settings: Fibroblast
# How it was run: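 Visual cytotoxicity was scored in uninfected cells of the same host monolayers used for the plaque assays, on a 0 to 4+ scale at 35- and 60-fold magnification, at the time plaques were counted.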
# [3] = test system: L1210; test: In vitro inhibition of L1210 cell growth.; format: functional, Mus musculus; parameters: concentration or dose not given beside the values
# How it was run: (§2)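 Murine L1210 leukemia cells in static suspension culture in Fischer's medium with compound for 4 days. Growth rate is the ratio of control to treated population doubling time; where the rate changed, the final rate was used. IC50 is the concentration giving 50% of control growth rate; single-concentration value at 100 μM.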
# [4] = test system: Mus musculus; test: Compound was evaluated for 15 mice treated ip twice daily for 5 days at a dose of 5.6 mg/kg at 6 hr followed (MCMV) virus inoculation; format: functional; settings: route intraperitoneal
# How it was run: (§3)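 Three-week-old female Swiss Webster mice inoculated ip with 2×10^5 PFU MCMV Smith strain. Groups of 15 dosed ip twice daily for 5 days, starting 6, 24 or 48 h post-inoculation. Held 21 days with daily mortality checks. Final mortality and mean day of death (dying animals) computed. Mortality versus placebo by Fisher Exact Test, MDD by Mann–Whitney U-rank test.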
# [5] = test system: Mus musculus; test: Compound was evaluated for mean day of death at 50 mg/kg at 48 h; format: functional; how it was run: as §3
# [6] = Compound was evaluated for percent mortality of mice inoculated with murine cytomegalovirus at a concentration of 16.7 mg/kg; drug toxicity control; format: organism-based; parameters: dose 16.7 mg/kg; settings: mouse, in vivo
# How it was run: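 Drug toxicity control: uninfected three-week-old female Swiss Webster mice, groups of 15, dosed ip twice daily for 5 days. Held 21 days with daily mortality checks. Final mortality and mean day of death for animals that died were calculated.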
# [7] = Inhibition of herpes simplex virus type 1(HSV-1) in human foreskin fibroblasts cell lines was determined by plaque assay; format: functional, cell-based; settings: Fibroblast
# How it was run: (§4)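 Plaque reduction used MCMV Smith in primary mouse embryo fibroblasts, HCMV AD169 in low-passage HFF, and HSV-1 E-377 and HSV-2 MS in MEF, rabbit kidney or HFF. IC50 was determined against untreated controls; two or more experiments.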
# [8] = test system: Mus musculus; test: Compound was evaluated for 15 mice treated ip twice daily for 5 days at a dose of 16.7 mg/kg at 24 hr followed (MCMV) virus inoculation; format: functional; settings: route intraperitoneal; how it was run: as §3
# [9] = Compound was evaluated for cytotoxic activity against BSC cells; format: functional, cell-based; settings: Cercopithecidae
# How it was run: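 Visual cytotoxicity in uninfected areas of plaque-reduction cultures. HFF cells grown in MEM(E) + 10% FBS for HCMV (Towne) assays; BSC-1 cells for HSV-1 (S-148) assays. Drug in overlay medium. Cytopathology scored 0 to 4+ at 35- and 60-fold magnification on the staining day.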
# [10] = test system: Mus musculus; test: Compound was evaluated for percent mortality of mice inoculated with murine cytomegalovirus at a concentration of 16.7 mg/kg at 24 h; format: organism-based; parameters: dose 16.7 mg/kg; settings: in vivo; how it was run: as §3
# [11] = test system: Mus musculus; test: Compound was evaluated for percent mortality of mice inoculated with murine cytomegalovirus at a concentration of 16.7 mg/kg at 48 h; format: organism-based; parameters: dose 16.7 mg/kg; settings: in vivo; how it was run: as §3
# [12] = Cytotoxicity of AD169 strain of HCMV in human foreskin fibroblasts cells; format: functional, cell-based; settings: Fibroblast
# [13] = test system: Mus musculus; test: Compound was evaluated for percent mortality of mice inoculated with murine cytomegalovirus at a concentration of 5.6 mg/kg at 48 h; format: ADME, organism-based; parameters: dose 5.6 mg/kg; settings: in vivo; how it was run: as §1
# [14] = test system: Mus musculus; test: Compound was evaluated for 15 mice treated ip twice daily for 5 days at a dose of 1.9 mg/kg at 24 hr followed (MCMV) virus inoculation; format: functional; settings: route intraperitoneal; how it was run: as §3
# [15] = test system: Mus musculus; test: Compound was evaluated for mean day of death at 1.9 mg/kg at 24 h; format: functional; how it was run: as §3
# [16] = test system: Neoplastic cell line; test: Compound was evaluated for cytotoxic activity against KB cells.; format: functional, cell-based; settings: Homo sapiens
# How it was run: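 KB cells grown in MEM(H) + 5% FBS. Compound effects measured on radiolabelled precursor incorporation into DNA, RNA and protein. IC50s from linear regression of percent inhibition vs log concentration. The three IC50s were averaged, with 2–5 experiments averaged. Runs rejected if the acyclovir/ganciclovir control deviated >1.5 SD from its mean.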
# [17] = test system: L1210; test: In vitro inhibition of L1210 cell growth to half of the control rate; format: functional, cell-based; settings: Mus musculus; how it was run: as §2
# [18] = test system: Mus musculus; test: Compound was evaluated for 15 mice treated ip twice daily for 5 days at a dose of 1.9 mg/kg followed (MCMV) virus inoculation; format: functional; settings: route intraperitoneal
# [19] = species on record: Homo sapiens; test: Inhibition of human cytomegalo virus (HCMV) in human foreskin fibroblasts cell lines was determined by plaque assay; format: functional, organism-based; settings: Fibroblast
# How it was run: (§5)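 HCMV Towne strain (plaque-purified P0) plaque reduction in HFF monolayers in MEM(E) with 10% FBS. Inoculum held about 50 PFU, with compound dissolved in the overlay medium. IC50 came from linear regression of percent inhibition against log concentration, with ganciclovir or acyclovir positive controls in every set; two to five experiments.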
# [20] = test system: Mus musculus; test: Compound was evaluated for 15 mice treated ip twice daily for 5 days at a dose of 16.7 mg/kg at 6 hr followed (MCMV) virus inoculation; format: functional; settings: route intraperitoneal; how it was run: as §3
# [21] = test system: Mus musculus; test: Compound was evaluated for 15 mice treated ip twice daily for 5 days at a dose of 16.7 mg/kg followed (MCMV) virus inoculation; format: functional; settings: route intraperitoneal
# [22] = test system: Mus musculus; test: Compound was evaluated for mean day of death at 1.9 mg/kg at 48 h; format: functional; how it was run: as §3
# [23] = test system: Human betaherpesvirus 5; test: Inhibition of human cytomegalovirus (HCMV) in plaque reduction assay; format: functional, organism-based; how it was run: as §5
# [24] = test system: Mus musculus; test: Compound was evaluated for percent mortality of mice inoculated with murine cytomegalovirus at a concentration of 16.7 mg/kg at 6 h; format: organism-based; parameters: dose 16.7 mg/kg; settings: in vivo; how it was run: as §3
# [25] = test system: Mus musculus; test: Compound was evaluated for percent mortality of mice inoculated with murine cytomegalovirus at a concentration of 50 mg/kg at 48 h; format: ADME, organism-based; parameters: dose 50 mg/kg; settings: in vivo; how it was run: as §1
# [26] = test system: Mus musculus; test: Compound was evaluated for 15 mice treated ip twice daily for 5 days at a dose of 50 mg/kg at 48 hr followed (MCMV) virus inoculation; format: functional; settings: route intraperitoneal; how it was run: as §3
# [27] = species on record: Mus musculus; test: Inhibition of murine cytomegalo virus in mouse embryo fibroblasts cell lines was determined by plaque assay; format: functional, organism-based; settings: Fibroblast; how it was run: as §4
# [28] = test system: Mus musculus; test: Compound was evaluated for 15 mice treated ip twice daily for 5 days at a dose of 50 mg/kg at 24 h followed (MCMV) virus inoculation; format: functional; settings: route intraperitoneal; how it was run: as §3
structure (smiles),measurement,setting,value
Nc1ncnc2c1c(Br)cn2COC(CO)CO,Mortality,[1],60%
same,IC50,[2],> 100 µM
same,Activity,[3],0%
same,Activity,[4],1
same,MDD,[5],7.5
same,Mortality,[6],7%
same,IC50,[7],200 nM
same,Activity,[8],12
same,IC50,[9],> 100 µM
same,Mortality,[10],80%
same,Mortality,[11],87%
same,IC50,[12],> 158 µM
same,Mortality,[13],40%
same,Activity,[14],9
same,MDD,[15],4.8
same,IC50,[16],> 100 µM
same,IC50,[17],710 nM
same,Activity,[18],0
same,IC50,[19],1600 nM
same,Activity,[20],9
same,Activity,[21],1
same,MDD,[22],4.8
same,IC50,[23],1900 nM
same,IC50,[23]; Human betaherpesvirus 5,1600 nM
same,Mortality,[24],60%
same,Mortality,[25],87%
same,Activity,[26],13
same,IC50,[27],30 nM
same,Activity,[28],14
